Active and inactive are the calls of the source. The calls are words filed in the database; no cut-off is given here.
Experiments:
Histone deacetylase 3 = Histone deacetylase 3 (Homo sapiens, UniProt O15379); test: Inhibition of human recombinant HDAC3 using AMC-K(Ac)GL as substrate by fluorescence based assay
Histone deacetylase 8 = target: T1, Histone deacetylase 8 (Homo sapiens, UniProt Q9BY41); test: Inhibition of human recombinant HDAC8 using AMC-K(Ac)GL as substrate by fluorescence based assay
T1 sequence (Q9BY41 whole entry): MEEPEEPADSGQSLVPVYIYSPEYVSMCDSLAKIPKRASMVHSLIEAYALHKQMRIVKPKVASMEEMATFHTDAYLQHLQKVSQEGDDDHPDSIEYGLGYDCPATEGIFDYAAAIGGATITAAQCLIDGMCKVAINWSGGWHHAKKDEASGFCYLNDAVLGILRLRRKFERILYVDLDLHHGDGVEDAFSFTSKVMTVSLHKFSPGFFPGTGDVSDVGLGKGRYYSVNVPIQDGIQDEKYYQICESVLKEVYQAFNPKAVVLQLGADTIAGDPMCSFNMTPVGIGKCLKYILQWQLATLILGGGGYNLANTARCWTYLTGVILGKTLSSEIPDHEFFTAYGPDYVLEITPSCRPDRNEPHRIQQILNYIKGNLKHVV

U-937 [1] = test: Cytotoxicity against human U937 cells assessed as reduction in cell viability at 25 uM incubated for 96 hrs by CellTiter-Glo Luminescent cell viability assay relative to control; type: functional; conditions: U-937, 96 h
In short: (§1)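 Viability of U937 (5–25 μM) and RH4 (5–35 μM) cells after 48, 72 and 96 h of treatment at increasing concentrations.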

[2] = Cytotoxicity against human RH4 cells assessed as reduction in cell viability at 35 uM incubated for 96 hrs by CellTiter-Glo Luminescent cell viability assay relative to control; type: functional; conditions: Rh4, 96 h; in short: as §1
THP-1 = test: Cytotoxicity against human THP1 cells assessed as reduction in cell viability incubated for 72 hrs by CellTiter-Glo Luminescent cell viability assay; type: functional, cell-based; conditions: THP-1, 72 h
In short: (§2)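 Antiproliferative IC50 after 72 h of treatment. Values are means of three independent experiments, each measured in triplicate, ± SD.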

SK-N-SH = test: Cytotoxicity against human SK-N-SH cells assessed as reduction in cell viability incubated for 72 hrs by CellTiter-Glo Luminescent cell viability assay; type: functional, cell-based; in short: as §2
U-87 MG = test: Cytotoxicity against human U87 cells assessed as reduction in cell viability incubated for 72 hrs by CellTiter-Glo Luminescent cell viability assay; type: functional, cell-based, U-87MG ATCC; in short: as §2
U-937 [3] = test: Induction of apoptosis in human U937 cells assessed as necrotic cells at 10 uM incubated for 72 hrs by annexin V-FITC staining based flow cytometry (reference value: 0.5 %); type: functional
U-937 [4] = test: Induction of apoptosis in human U937 cells assessed as late apoptotic cells at 25 uM incubated for 72 hrs by annexin V-FITC staining based flow cytometry (reference value: 0.7 %); type: functional
[5] = Cell cycle arrest in human RH4 cells assessed as S accumulation at 14 uM incubated for 72 hrs by propidium iodide staining based flow cytometry (reference value: 29.9 %); type: functional
[6] = Cell cycle arrest in human RH4 cells assessed as G0/G1 accumulation at 28 uM incubated for 72 hrs by propidium iodide staining based flow cytometry (reference value: 46.2 %); type: functional
[7] = Induction of apoptosis in human RH4 cells assessed as late apoptotic cells at 28 uM incubated for 72 hrs by annexin V-FITC staining based flow cytometry (reference value: 2.1 %); type: functional
Homo sapiens = species on record: Homo sapiens; test: Cell cycle arrest in human RH4 cells assessed as increase in subG1 accumulation incubated for 72 hrs by propidium iodide staining based assay; type: functional
U-937 [8] = test: Induction of differentiation of human U937 cells assessed as increase in CD11b level at 10 uM incubated for 72 hrs by flow cytometry analysis; type: functional
In short: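 U937 cells were treated for 72 h at 10 and 25 μM, and surface CD11b expression was measured as a differentiation marker.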

U-87MG ATCC [9] = test: Upregulation of E-cadherin levels in human U87 cells at 5 to 25 uM incubated for 24 hrs by Western blot analysis; type: functional, cell-based
In short: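 U87 glioblastoma cells treated 24 h at 5, 10 and 25 μM with DMSO control; E-cadherin and Snail probed by Western blot, tubulin as loading control.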

U-87MG ATCC [10] = test: Upregulation of snail in human U87 cells at 5 to 25 uM incubated for 24 hrs by Western blot analysis; type: functional, cell-based
In short: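 U87 glioblastoma cells exposed for 24 h at 5, 10 and 25 μM, with DMSO vehicle as control. Snail and E-cadherin protein levels were read by Western blot, with tubulin as the loading control.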

U-937 [11] = test: Cell cycle arrest in human U937 cells assessed as subG1 accumulation at 10 uM incubated for 72 hrs by propidium iodide staining based flow cytometry (reference value: 4.9 %)
U-937 [12] = test: Cytotoxicity against human U937 cells assessed as combinational index measured at fraction affected value of […] in presence of vorinostat at 25 uM incubated for 72 hrs by CellTiter-Glo Luminescent cell viability assay; type: functional
[13] = Cytotoxicity against human RH4 cells assessed as combinational index measured at fraction affected value of 0.27 in presence of vorinostat at 10 uM incubated for 72 hrs by CellTiter-Glo Luminescent cell viability assay; type: functional
In short: (§3)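 Viability after 72 h of single-agent or combined treatment with the HDAC inhibitor (0.05–0.25 μM) and the EZH2 inhibitor. EZH2 inhibitor range: U937 5–25 μM; RH4 10–50 μM. Synergy was assessed by combination index and isobologram analysis.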

[14] = Cytotoxicity against human RH4 cells assessed as combinational index measured at fraction affected value of 0.45 in presence of vorinostat at 20 uM incubated for 72 hrs by CellTiter-Glo Luminescent cell viability assay; type: functional; in short: as §3
[15] = target: T2, Histone deacetylase (Homo sapiens) (UniProt Q13547+O15379+Q9UBN7+Q92769+Q9UQL6+Q8WUI4+Q9BY41+Q96DB2+P56524+Q9UKV0+Q969S8); test: Inhibition of HDAC in human U937 cells assessed as Ac-H3 level at 50 uM in presence of vorinostat incubated for 96 hrs by Western blot analysis (reference value: 1); type: cell-based; conditions: U-937
In short: (§4)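 U937 leukemia cells given EZH2 inhibitor 50 μM together with HDAC inhibitor 0.5 μM; Western blot at 96 and 120 h for H3K27me3 or acetyl-H3, actin as loading control; densitometry normalized to loading control then to DMSO vehicle.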

[16] = target: T2, Histone deacetylase (Homo sapiens); test: Inhibition of HDAC in human U937 cells assessed as Ac-H3 level at 50 uM in presence of vorinostat incubated for 120 hrs by Western blot analysis (reference value: 1); type: cell-based; conditions: U-937; in short: as §4
[17] = target: T3, Histone-lysine N-methyltransferase EZH2 (Homo sapiens, UniProt Q15910); test: Inhibition of EZH2 in human U937 cells assessed as H3K27me3 level at 50 uM incubated for 96 hrs by Western blot analysis; type: cell-based; conditions: U-937
T3 sequence (Q15910 whole entry, looked up): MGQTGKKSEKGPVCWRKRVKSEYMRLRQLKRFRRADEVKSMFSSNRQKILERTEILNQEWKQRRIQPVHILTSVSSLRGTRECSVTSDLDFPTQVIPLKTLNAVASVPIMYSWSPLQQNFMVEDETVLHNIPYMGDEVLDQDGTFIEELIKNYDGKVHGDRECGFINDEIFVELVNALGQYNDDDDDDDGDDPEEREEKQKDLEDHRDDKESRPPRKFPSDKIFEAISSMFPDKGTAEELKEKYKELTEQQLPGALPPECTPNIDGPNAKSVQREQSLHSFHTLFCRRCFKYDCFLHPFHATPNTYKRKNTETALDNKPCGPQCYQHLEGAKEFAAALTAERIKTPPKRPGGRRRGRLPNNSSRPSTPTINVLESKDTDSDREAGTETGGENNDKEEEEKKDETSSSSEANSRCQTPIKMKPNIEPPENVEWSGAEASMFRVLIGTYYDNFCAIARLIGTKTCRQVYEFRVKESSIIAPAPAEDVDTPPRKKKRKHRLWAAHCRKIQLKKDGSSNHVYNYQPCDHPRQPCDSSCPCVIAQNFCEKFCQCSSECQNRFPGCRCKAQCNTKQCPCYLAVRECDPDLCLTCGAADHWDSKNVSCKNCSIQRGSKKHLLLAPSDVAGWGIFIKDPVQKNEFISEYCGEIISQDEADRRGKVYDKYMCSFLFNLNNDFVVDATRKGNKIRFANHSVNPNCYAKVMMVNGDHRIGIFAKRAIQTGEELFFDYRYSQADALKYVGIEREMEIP

[18] = target: T3, Histone-lysine N-methyltransferase EZH2; test: Inhibition of EZH2 in human RH4 cells assessed as H3K27me3 level at 50 uM incubated for 72 hrs by Western blot analysis; type: cell-based
[19] = target: T3, Histone-lysine N-methyltransferase EZH2; test: Inhibition of EZH2 in human U937 cells assessed as H3K27me3 level at 50 uM in presence of vorinostat incubated for 96 hrs by Western blot analysis (reference value: 1); type: cell-based; conditions: U-937; in short: as §4

Sequence of Histone deacetylase 3 (O15379 whole entry): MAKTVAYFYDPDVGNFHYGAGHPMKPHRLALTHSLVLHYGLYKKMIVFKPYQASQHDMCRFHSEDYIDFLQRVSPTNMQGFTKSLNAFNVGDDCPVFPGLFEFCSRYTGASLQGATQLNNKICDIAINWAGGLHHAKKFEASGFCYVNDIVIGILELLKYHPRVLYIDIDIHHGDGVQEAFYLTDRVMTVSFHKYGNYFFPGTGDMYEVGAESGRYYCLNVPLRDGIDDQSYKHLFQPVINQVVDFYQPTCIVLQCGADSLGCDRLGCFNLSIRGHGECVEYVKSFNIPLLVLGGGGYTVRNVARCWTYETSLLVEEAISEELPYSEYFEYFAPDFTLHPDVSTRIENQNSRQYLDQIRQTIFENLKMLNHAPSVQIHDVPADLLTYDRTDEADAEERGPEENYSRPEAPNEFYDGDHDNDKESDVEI

Cc1cc(C)c(CNC(=O)c2cc(C)n(-c3cccc(NC(=O)CCCCCCC(=O)NO)c3)c2C)c(=O)[nH]1
IC50 (Histone deacetylase 3): 0.45 µM
IC50 (Histone deacetylase 8): 0.11 µM
inhibition at 25 µM (U-937 [1]): 90%
inhibition at 35 µM [2]: 90%
IC50 (THP-1): 12 µM
IC50 (SK-N-SH): 25 µM
IC50 (U-87 MG): 20 µM
Activity (U-937 [3]): 0.1%
Activity (U-937 [4]): 1.4%
Activity [5]: 30.3%
Activity [6]: 44.9%
Activity [7]: 4.4%
Activity (Homo sapiens): Dose-dependent effect
fold change (FC) (U-937 [8]): 2
Activity (U-87MG ATCC [9]): Active
Activity (U-87MG ATCC [10]): inactive
Activity (U-937 [11]): 8.2%

Cc1cc(C)c(CNC(=O)c2cc(C)n(-c3ccccc3)c2C)c(=O)[nH]1
CI (U-937 [12]): 0.04
CI [13]: 0.64
CI [14]: 0.49
fold change (FC) [15]: 2.1
fold change (FC) [16]: 0.8
fold change (FC) [17]: 0.9
fold change (FC) [18]: 0.3
fold change (FC) [19]: 1.1

— ChEMBL document CHEMBL4613315, “Design of First-in-Class Dual EZH2/HDAC Inhibitor: Biochemical Activity and Biological Evaluation in Cancer Cells” (ACS Med Chem Lett, 2020)
